From ChEMBL document CHEMBL1671863, “Inhibition of OXA-1 beta-lactamase by penems” (Antimicrob Agents Chemother, 2008) come the findings set out here.

A short description of experiment [1]: Inhibition of beta-lactamase OXA-1 expressed in Escherichia coli BL21 (DE3) using nitrocefin substrate by spectrophotometry. In outline:
(§1)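 Periplasmic OXA-1 (IPTG-induced, purified by isoelectric focusing ± gel filtration) assayed at 23°C in 50 mM sodium phosphate with 20 mM bicarbonate; 18 nM enzyme, 75 μM nitrocefin read at 482 nm with rising inactivator (penems 50–1,100 nM, tazobactam 50–3,000 μM). kobs from time-course fits plotted against inhibitor concentration gave kinact, then Ki.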

Experiment [2] can be described thus: Ratio of Kinact to Ki for beta-lactamase OXA-1 expressed in Escherichia coli BL21 (DE3) using nitrocefin substrate by spectrophotometry. In outline: as §1
Experiment [3] is described as follows: Binding affinity to beta-lactamase OXA-1 expressed in Escherichia coli BL21 (DE3) assessed as compound-enzyme covalent attachment by electrospray ionization mass spectrometry. In outline:
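Purified OXA-1 (40 μM) incubated 15 min with 1.2 mM inhibitor (30:1 inhibitor:enzyme) in 20 mM diethanolamine, pH 8.6; protein diluted in acetonitrile-1% formic acid to 10 μM and analysed intact by nanospray ESI-QTOF MS; deconvoluted spectra compared with apo enzyme (theoretical mass 28,132 Da).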

The nature of experiment [4]: Ratio of Kcat to Kinact for beta-lactamase OXA-1 expressed in Escherichia coli BL21 (DE3) using nitrocefin substrate by spectrophotometry. In outline: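 Partition ratio kcat/kinact set by turnover number: purified OXA-1 (40 μM) mixed 1:1 with inhibitor, 23°C, 50 mM sodium phosphate plus 20 mM bicarbonate, nitrocefin as reporter; inactivation followed up to 900 s and recovery of activity checked to 24 h.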

A short description of experiment [5]: Inhibition of beta-lactamase OXA-1 expressed in Escherichia coli DH10B assessed as reduction of piperacillin MIC at 4 mg/L. In outline:
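E. coli DH10B carrying plasmid RGN238 blaOXA-1 tested by agar dilution on Luria Bertani agar, 10⁴ CFU/spot from a Steers replicator; inhibitor held fixed at 4 μg/ml while piperacillin was raised in doubling dilutions.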

The structures appear in SMILES notation. Active and inactive are the calls of the source. No cut-off for these calls is given here.

With `O=C(O)C1=CS[C@@H]2/C(=C\c3cc4n(n3)CSC4)C(=O)N12` [PENEM-1], in experiment [1], the inhibition constant Ki came out at 45 nM. This molecule also registered a Kinact in experiment [1] of 0.13 s⁻¹. Besides, the Ratio in experiment [2] stood at 2.9 µM⁻¹ s⁻¹; in experiment [4] it was 0. Also, the inhibition result in experiment [3] and in experiment [5] was “Active” throughout.
Turning to `O=C(O)C1=CS[C@@H]2/C(=C\c3cc4n(n3)CSCC4)C(=O)N12` [PENEM-2], the Ki in experiment [1] came out at 12 nM. Also, in experiment [1], the Kinact is 0.11 s⁻¹. The Ratio is 9.2 µM⁻¹ s⁻¹ in experiment [2] and 0 in experiment [4]. Also, the inhibition result in experiment [3] and in experiment [5] was “Active” throughout.
As for `C[C@]1(Cn2ccnn2)[C@H](C(=O)O)N2C(=O)C[C@H]2S1(=O)=O` [TAZOBACTAM], in experiment [1], the inhibition constant Ki is 80000 nM and the Kinact amounted to 0.12 s⁻¹. For the same molecule, the Ratio in experiment [2] amounted to 0.0015 µM⁻¹ s⁻¹. The Ratio in experiment [4] was 349.

As a reminder, the Ki is the equilibrium dissociation constant of an inhibitor or competing ligand from its target. Lower therefore signals a stronger hold on the target.
